Measured values as given in ChEMBL document CHEMBL4138219, “Pyrano[3,2-a]carbazole alkaloids as effective agents against ischemic stroke in vitro and in vivo” (Eur J Med Chem, 2018).
Activity calls are given as the source filed them. The calls are words filed in the database; no cut-off is given here.

Key:
[1] = test system: Rattus norvegicus; assay: Reversal of middle cerebral artery occlusion and reperfusion-induced death in Sprague-Dawley rat assessed as survival rate at 80 mg/kg administered via oral gavage as qd for 7 days measured on day 7 post reperfusion (reference value: 50%); assay type: functional
[2] = test system: Rattus norvegicus; assay: Reversal of middle cerebral artery occlusion and reperfusion-induced decrease in body weight in Sprague-Dawley rat assessed as body weight at 80 mg/kg administered via oral gavage as qd for 7 days measured on day 7 post reperfusion (reference value: 82%); assay type: functional; parameters: scale not given: the % may be the effect or the level left
[3] = test system: Rattus norvegicus; assay: Anti-cerebral ischemia in Sprague-Dawley rat middle cerebral artery occlusion and reperfusion model assessed as decrease in brain infract volume at 80 mg/kg administered via oral gavage as qd for 7 days measured on day 7 post reperfusion by TTC staining-based assay; assay type: functional, organism-based
How it was run: (§1)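 Male Sprague-Dawley rats (260e280 g) randomised to MCAO/R, MCAO/R + NBP 80 mg/kg, or MCAO/R + compound at 20, 40 or 80 mg/kg. Rats without neurological impairment, or dead after reperfusion at 0 h, were excluded. On day 7, rats were transcardially perfused with PBS. Brains were cut into six 2-mm sections and stained with 1.5% TTC. Infarct = right pale area/left non-ischemic area, expressed as % of the MCAO/R group.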

[4] = test system: Rattus norvegicus; assay: Increase in neurological function in Sprague-Dawley rat middle cerebral artery occlusion and reperfusion model assessed as decrease in behavior deficit at 80 mg/kg administered via oral gavage as qd for 7 days measured on day 7 post reperfusion by Zea Longa's test; assay type: functional, organism-based
How it was run: (§2)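 Male SD rats (260–280 g) underwent MCAO with reperfusion. They were randomized to model, 80 mg/kg 3-n-butylphthalide, or compound at 20, 40 or 80 mg/kg. Rats without neurological impairment after reperfusion were excluded. Neurological deficit was scored on days 1–7 by the Zea Longa test, and forelimb falls were counted in a grid test.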

[5] = test system: PC-12; assay: Cytoprotective activity against H2O2-induced damage in rat PC12 cells assessed as cell viability at 10 uM after 24 hrs by MTT assay (reference value: 70.1 +/- 3.7%); assay type: functional; conditions: PC-12, 24 h, read-out: Activity
[6] = test system: PC-12; assay: Cytoprotective activity against oxygen-glucose deprivation/reoxygenation-induced damage in rat PC12 cells assessed as cell viability at 10 uM after 24 hrs by MTT assay (reference value: 70 +/- 5.1%); assay type: functional; conditions: PC-12, 24 h, read-out: Activity
[7] = Drug uptake in Sprague-Dawley rat brain at 40 mg/kg administered via oral gavage measured at 24 hrs by LC-MS/MS method; assay type: ADME, organism-based; conditions: read-out: Drug uptake
How it was run: (§3)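 For the time-course, male SD rats (260–280 g) received a single 40 mg/kg oral gavage dose and were killed at 0.083, 0.25, 0.5, 1, 2, 4, 6, 8, 12 and 24 h (n = 3 each). Plasma and brain homogenate (three volumes of saline) were protein-precipitated, centrifuged, and analyzed by validated LC-MS/MS. Results are given as mean ± SD.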

[8] = Drug uptake in Sprague-Dawley rat brain at 40 mg/kg administered via oral gavage measured at 8 hrs by LC-MS/MS method; assay type: ADME, organism-based; conditions: read-out: Drug uptake; how it was run: as §3
[9] = test system: Rattus norvegicus; assay: Anti-cerebral ischemia in Sprague-Dawley rat middle cerebral artery occlusion and reperfusion model assessed as decrease in brain infract volume at 20 to 40 mg/kg administered via oral gavage as qd for 7 days measured on day 7 post reperfusion by TTC staining-based assay; assay type: functional, organism-based; how it was run: as §1
[10] = test system: Rattus norvegicus; assay: Reversal of middle cerebral artery occlusion and reperfusion-induced decrease in body weight in Sprague-Dawley rat assessed as body weight at 20 mg/kg administered via oral gavage as qd for 7 days measured on day 7 post reperfusion (reference value: 82%); assay type: functional; parameters: scale not given: the % may be the effect or the level left
[11] = Cmax in Sprague-Dawley rat brain at 40 mg/kg administered via oral gavage by LC-MS/MS method; assay type: ADME, organism-based; parameters: dose 40 mg/kg, route oral
[12] = Plasma concentration in Sprague-Dawley rat at 40 mg/kg administered via oral gavage measured at 0.25 hrs by LC-MS/MS method; assay type: ADME, organism-based; how it was run: as §3
[13] = Drug uptake in Sprague-Dawley rat brain at 40 mg/kg administered via oral gavage measured at 12 hrs by LC-MS/MS method; assay type: ADME, organism-based; conditions: read-out: Drug uptake; how it was run: as §3
[14] = test system: Cortical neurone; assay: Neuroprotective activity against H2O2-induced damage in Sprague-Dawley rat primary cortical neurons assessed as cell viability at 1 uM after 24 hrs by MTT assay (reference value: 70 +/- 2.6%); assay type: functional; conditions: read-out: Activity
[15] = Drug uptake in Sprague-Dawley rat brain at 40 mg/kg administered via oral gavage measured at 0.25 hrs by LC-MS/MS method; assay type: ADME, organism-based; conditions: in vivo, BLD = below limit of detection; how it was run: as §3
[16] = Plasma concentration in Sprague-Dawley rat at 40 mg/kg administered via oral gavage measured at 12 hrs by LC-MS/MS method; assay type: ADME, organism-based; how it was run: as §3
[17] = Antioxidant activity assessed as free radical scavenging activity at 25 mg/ml by ESR method; assay type: functional
How it was run: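 ESR spin-trapping was done at room temperature. 50 mmol/L TEMP and 25 mg/mL compound were mixed in DMSO and exposed to UVA light for 1 min before recording. Settings were 10 mW microwave power, 1 G field modulation and 150 G scan width.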

[18] = Tmax in Sprague-Dawley rat plasma at 40 mg/kg administered via oral gavage by LC-MS/MS method; assay type: ADME, organism-based
[19] = test system: Cortical neurone; assay: Neuroprotective activity against H2O2-induced damage in Sprague-Dawley rat primary cortical neurons assessed as cell viability at 10 uM after 24 hrs by MTT assay (reference value: 70 +/- 2.6%); assay type: functional; conditions: read-out: Activity
[20] = Plasma concentration in Sprague-Dawley rat at 40 mg/kg administered via oral gavage measured at 1 hr by LC-MS/MS method; assay type: ADME, organism-based; how it was run: as §3
[21] = Plasma concentration in Sprague-Dawley rat at 40 mg/kg administered via oral gavage measured at 8 hrs by LC-MS/MS method; assay type: ADME, organism-based; how it was run: as §3
[22] = Ratio of AUC (0 to t) in Sprague-Dawley rat brain to plasma at 40 mg/kg administered via oral gavage; assay type: ADME, organism-based; conditions: read-out: Ratio AUC
How it was run: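 Brain-to-plasma exposure ratio, taken as AUC(0-t) in brain tissue divided by AUC(0-t) in plasma. Male SD rats (260–280 g) received a single 40 mg/kg oral gavage dose and were sampled from 0.083 to 24 h (n = 3 per time point). Brain was homogenized in saline and quantified by LC-MS/MS.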

[23] = Drug uptake in Sprague-Dawley rat brain at 40 mg/kg administered via oral gavage measured at 2 hrs by LC-MS/MS method; assay type: ADME, organism-based; conditions: read-out: Drug uptake; how it was run: as §3
[24] = Plasma concentration in Sprague-Dawley rat at 40 mg/kg administered via oral gavage measured at 0.083 hrs by LC-MS/MS method; assay type: ADME, organism-based; conditions: in vivo, BLD = below limit of detection; how it was run: as §3
[25] = test system: Rattus norvegicus; assay: Reversal of middle cerebral artery occlusion and reperfusion-induced death in Sprague-Dawley rat assessed as survival rate at 40 mg/kg administered via oral gavage as qd for 7 days measured on day 7 post reperfusion (reference value: 50%); assay type: functional; conditions: 168 h
[26] = Drug uptake in Sprague-Dawley rat brain at 40 mg/kg administered via oral gavage measured at 1 hr by LC-MS/MS method; assay type: ADME, organism-based; conditions: read-out: Drug uptake; how it was run: as §3
[27] = AUC (0 to t) in Sprague-Dawley rat brain at 40 mg/kg administered via oral gavage by LC-MS/MS method; assay type: ADME, organism-based; conditions: in vivo
[28] = Cmax in Sprague-Dawley rat plasma at 40 mg/kg administered via oral gavage by LC-MS/MS method; assay type: ADME, organism-based; parameters: dose 40 mg/kg, route oral
[29] = Plasma concentration in Sprague-Dawley rat at 40 mg/kg administered via oral gavage measured at 2 hrs by LC-MS/MS method; assay type: ADME, organism-based; how it was run: as §3
[30] = Plasma concentration in Sprague-Dawley rat at 40 mg/kg administered via oral gavage measured at 24 hrs by LC-MS/MS method; assay type: ADME, organism-based; how it was run: as §3
[31] = Drug uptake in Sprague-Dawley rat brain at 40 mg/kg administered via oral gavage measured at 0.5 hrs by LC-MS/MS method; assay type: ADME, organism-based; conditions: read-out: Drug uptake; how it was run: as §3
[32] = Plasma concentration in Sprague-Dawley rat at 40 mg/kg administered via oral gavage measured at 0.5 hrs by LC-MS/MS method; assay type: ADME, organism-based; how it was run: as §3
[33] = test system: Rattus norvegicus; assay: Increase in neurological function in Sprague-Dawley rat middle cerebral artery occlusion and reperfusion model assessed as decrease in forelimb falling number at 20 to 80 mg/kg administered via oral gavage as qd for 7 days measured on day 2 to 7 during compound dosing post reperfusion by grid test; assay type: functional, organism-based; how it was run: as §2
[34] = Drug uptake in Sprague-Dawley rat brain at 40 mg/kg administered via oral gavage measured at 4 hrs by LC-MS/MS method; assay type: ADME, organism-based; conditions: read-out: Drug uptake; how it was run: as §3
[35] = Plasma concentration in Sprague-Dawley rat at 40 mg/kg administered via oral gavage measured at 6 hrs by LC-MS/MS method; assay type: ADME, organism-based; how it was run: as §3
[36] = test system: Rattus norvegicus; assay: Increase in neurological function in Sprague-Dawley rat middle cerebral artery occlusion and reperfusion model assessed as decrease in behavior deficit at 20 to 80 mg/kg administered via oral gavage as qd for 7 days measured on day 7 post reperfusion by Zea Longa's test; assay type: functional, organism-based; how it was run: as §2
[37] = Drug uptake in Sprague-Dawley rat brain at 40 mg/kg administered via oral gavage measured at 6 hrs by LC-MS/MS method; assay type: ADME, organism-based; conditions: read-out: Drug uptake; how it was run: as §3
[38] = AUC (0 to t) in Sprague-Dawley rat plasma at 40 mg/kg administered via oral gavage by LC-MS/MS method; assay type: ADME, organism-based
[39] = test system: Rattus norvegicus; assay: Reversal of middle cerebral artery occlusion and reperfusion-induced death in Sprague-Dawley rat assessed as survival rate at 20 mg/kg administered via oral gavage as qd for 7 days measured on day 7 post reperfusion (reference value: 50%); assay type: functional; conditions: 168 h
[40] = Drug uptake in Sprague-Dawley rat brain at 40 mg/kg administered via oral gavage measured at 0.083 hrs by LC-MS/MS method; assay type: ADME, organism-based; conditions: in vivo, BLD = below limit of detection; how it was run: as §3
[41] = Tmax in Sprague-Dawley rat brain at 40 mg/kg administered via oral gavage by LC-MS/MS method; assay type: ADME, organism-based
[42] = Plasma concentration in Sprague-Dawley rat at 40 mg/kg administered via oral gavage measured at 4 hrs by LC-MS/MS method; assay type: ADME, organism-based; how it was run: as §3
[43] = test system: Cortical neurone; assay: Neuroprotective activity against H2O2-induced damage in Sprague-Dawley rat primary cortical neurons assessed as cell viability at 50 uM after 24 hrs by MTT assay (reference value: 70 +/- 2.6%); assay type: functional; conditions: read-out: Activity

Structure (SMILES): CCCCC1OC(=O)c2ccccc21 (stereo not drawn) [RAC-3-N-BUTYLPHTHALIDE]
- survival at 80 mg/kg ([1]; 168 h): 68.8%
- Activity [2]: 87.6%
- Activity [3]: Active
- Activity [4]: Active

Structure (SMILES): COc1ccc2[nH]c3c4c(c(C=O)cc3c2c1)OC(C)(C)C=C4 [CLAULANSINE F]
- viability at 10 µM [5]: 87.7%
- viability at 10 µM [6]: 93.1%

Structure (SMILES): Cc1cc2c([nH]c3ccc(C(C)(C)C)cc32)c2c1OC(C)(C)C=C2
- concentration at 24 h [7]: 472 ng/g
- concentration at 8 h [8]: 5890 ng/g
- Activity [1]: inactive
- Activity [9]: Active
- Activity [10]: 94.7%
- Cmax [11]: 5890 ng/g
- concentration at 0.25 h [12]: 264 ng/mL
- concentration at 12 h [13]: 5330 ng/g
- viability at 1 µM [14]: 97.6%
- Drug uptake [15]: Bld
- concentration at 12 h [16]: 1040 ng/mL
- Activity [17]: Active
- Tmax [18]: 6 h
- viability at 10 µM [5]: 96.8%
- viability at 10 µM [19]: 119%
- concentration at 1 h [20]: 324 ng/mL
- concentration at 8 h [21]: 1140 ng/mL
- Kp [22]: 4.3
- concentration at 2 h [23]: 1160 ng/g
- Cp [24]: Bld
- survival at 40 mg/kg [25]: 62.5%
- concentration at 1 h [26]: 129 ng/g
- AUCt [27]: 80618 ng·h/g
- Cmax [28]: 1510 ng/mL
- concentration at 2 h [29]: 871 ng/mL
- concentration at 24 h [30]: 19.6 ng/mL
- concentration at 0.5 h [31]: 38.5 ng/g
- concentration at 0.5 h [32]: 157 ng/mL
- Activity [33]: Active
- concentration at 4 h [34]: 3080 ng/g
- concentration at 6 h [35]: 1510 ng/mL
- Activity [36]: Active
- concentration at 6 h [37]: 4720 ng/g
- viability at 10 µM [6]: 96.1%
- AUC(0-t) [38]: 18800 ng·h/mL
- survival at 20 mg/kg [39]: 81.3%
- Drug uptake [40]: Bld
- Tmax [41]: 8 h
- concentration at 4 h [42]: 1110 ng/mL

Structure (SMILES): CC1=NN(c2ccccc2)C(=O)C1 [EDARAVONE]
- Activity [17]: Active
- viability at 10 µM [19]: 85.2%
- viability at 50 µM [43]: 86.7%

Structure (SMILES): COc1ccc2c(c1)c1cc(C=O)c3c(c1n2C)C=CC(C)(C)O3
- viability at 10 µM [5]: 93.8%
- viability at 10 µM [6]: 94.4%
